Key:
[1] = biological target: T1, Adrenergic receptor alpha-1 (Rattus norvegicus, UniProt P15823+P23944+P43140); test: Binding affinity against Alpha-1 adrenergic receptor in rat cortex using [3H]prazosin as the radioligand.; assay type: tissue-based, Brain
T1 sequence (P15823 whole entry): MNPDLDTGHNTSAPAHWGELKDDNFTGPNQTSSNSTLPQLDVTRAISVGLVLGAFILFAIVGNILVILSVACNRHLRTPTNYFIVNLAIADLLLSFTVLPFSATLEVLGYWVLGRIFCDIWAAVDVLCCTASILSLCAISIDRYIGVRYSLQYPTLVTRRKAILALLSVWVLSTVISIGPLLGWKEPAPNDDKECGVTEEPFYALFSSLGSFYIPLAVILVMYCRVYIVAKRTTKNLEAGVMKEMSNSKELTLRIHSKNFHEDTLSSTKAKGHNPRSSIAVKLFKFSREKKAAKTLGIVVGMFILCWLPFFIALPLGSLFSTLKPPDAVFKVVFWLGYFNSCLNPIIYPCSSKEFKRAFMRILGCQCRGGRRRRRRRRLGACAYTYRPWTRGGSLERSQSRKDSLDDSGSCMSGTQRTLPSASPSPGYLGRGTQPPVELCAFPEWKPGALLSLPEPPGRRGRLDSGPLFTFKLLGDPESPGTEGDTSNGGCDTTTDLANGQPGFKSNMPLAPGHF
T1 sequence (P23944 whole entry): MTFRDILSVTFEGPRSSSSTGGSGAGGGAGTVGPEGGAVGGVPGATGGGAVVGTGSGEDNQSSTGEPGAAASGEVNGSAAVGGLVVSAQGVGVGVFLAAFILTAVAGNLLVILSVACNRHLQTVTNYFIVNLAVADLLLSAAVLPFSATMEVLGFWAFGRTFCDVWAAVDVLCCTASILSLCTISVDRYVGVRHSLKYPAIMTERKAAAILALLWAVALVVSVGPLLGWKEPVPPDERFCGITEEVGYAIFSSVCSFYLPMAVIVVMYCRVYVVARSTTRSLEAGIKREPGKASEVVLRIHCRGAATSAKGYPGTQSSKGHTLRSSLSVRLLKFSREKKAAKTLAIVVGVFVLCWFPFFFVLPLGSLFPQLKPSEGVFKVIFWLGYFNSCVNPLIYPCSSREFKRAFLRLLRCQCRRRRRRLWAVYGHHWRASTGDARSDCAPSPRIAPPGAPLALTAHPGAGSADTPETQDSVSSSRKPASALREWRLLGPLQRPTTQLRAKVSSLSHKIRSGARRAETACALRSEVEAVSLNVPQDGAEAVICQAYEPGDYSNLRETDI
T1 sequence (P43140 whole entry): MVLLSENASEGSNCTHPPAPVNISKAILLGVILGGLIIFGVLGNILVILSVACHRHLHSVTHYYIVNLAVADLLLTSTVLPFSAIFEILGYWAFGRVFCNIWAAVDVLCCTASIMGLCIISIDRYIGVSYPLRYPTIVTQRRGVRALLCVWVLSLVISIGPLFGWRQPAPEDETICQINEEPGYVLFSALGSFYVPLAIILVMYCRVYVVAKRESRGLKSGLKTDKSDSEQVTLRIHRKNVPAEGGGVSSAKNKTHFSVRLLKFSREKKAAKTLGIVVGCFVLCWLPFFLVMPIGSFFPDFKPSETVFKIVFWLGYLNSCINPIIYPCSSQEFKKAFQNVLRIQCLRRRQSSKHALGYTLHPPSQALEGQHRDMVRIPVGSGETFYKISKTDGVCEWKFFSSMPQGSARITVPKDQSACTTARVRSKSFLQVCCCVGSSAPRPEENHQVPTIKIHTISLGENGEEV
Outline: (§1)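 Binding by the Jackson et al. method. 5-HT1A used [3H]OH-DPAT on rat hippocampus. α1 used [3H]prazosin, α2 [3H]RX821002 and β [3H]dihydroalprenolol, all on rat cortex. D1 used [3H]SCH-23390 on rat striatum. D2 used [3H]raclopride on LtkhD2A cell membranes.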

[2] = biological target: Sigma non-opioid intracellular receptor 1 (Rattus norvegicus, UniProt Q9R0C9); test: Binding affinity against sigma receptor from rat whole brains using [3H]DTG as the radioligand.
Outline: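 Whole rat brain membranes labelled with [3H]DTG (N,N-di(o-tolyl)guanidine), following Ross.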

D(1A) dopamine receptor = D(1A) dopamine receptor (Rattus norvegicus, UniProt P18901); test: Binding affinity against Dopamine receptor D1 in rat striatum using [3H]-SCH- 23390 as the radioligand.; assay type: tissue-based; outline: as §1
Adrenergic receptor beta = Adrenergic receptor beta (Rattus norvegicus, UniProt P18090+P10608+P26255); test: Binding affinity against Beta adrenergic receptor in rat cortex using [3H]dihydroalprenolol as the radioligand.; outline: as §1
D(2) dopamine receptor = D(2) dopamine receptor (Homo sapiens, UniProt P14416); test: Binding affinity against Dopamine receptor D2 from cell LtkhD2A membranes using [3H]raclopride as the radioligand.; outline: as §1

Measured: Ki

Sigma non-opioid intracellular receptor 1, sequence (Q9R0C9 whole entry): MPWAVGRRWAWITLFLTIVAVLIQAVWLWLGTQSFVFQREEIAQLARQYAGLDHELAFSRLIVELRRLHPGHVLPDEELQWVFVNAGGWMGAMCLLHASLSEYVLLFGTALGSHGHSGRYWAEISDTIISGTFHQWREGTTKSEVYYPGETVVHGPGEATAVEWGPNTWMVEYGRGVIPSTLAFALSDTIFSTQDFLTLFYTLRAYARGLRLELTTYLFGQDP
D(2) dopamine receptor, sequence (P14416 whole entry): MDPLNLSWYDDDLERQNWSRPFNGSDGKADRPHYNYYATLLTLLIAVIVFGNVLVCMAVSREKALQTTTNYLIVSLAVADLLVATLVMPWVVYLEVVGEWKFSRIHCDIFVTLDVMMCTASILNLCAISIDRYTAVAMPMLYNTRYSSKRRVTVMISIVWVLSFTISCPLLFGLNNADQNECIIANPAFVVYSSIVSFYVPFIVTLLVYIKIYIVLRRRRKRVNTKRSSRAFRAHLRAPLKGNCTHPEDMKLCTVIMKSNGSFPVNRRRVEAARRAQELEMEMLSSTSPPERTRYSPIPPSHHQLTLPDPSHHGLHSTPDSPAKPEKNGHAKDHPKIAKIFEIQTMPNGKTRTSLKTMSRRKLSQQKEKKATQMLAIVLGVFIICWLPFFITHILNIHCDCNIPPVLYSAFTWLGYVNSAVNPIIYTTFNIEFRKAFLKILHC
D(1A) dopamine receptor, sequence (P18901 whole entry): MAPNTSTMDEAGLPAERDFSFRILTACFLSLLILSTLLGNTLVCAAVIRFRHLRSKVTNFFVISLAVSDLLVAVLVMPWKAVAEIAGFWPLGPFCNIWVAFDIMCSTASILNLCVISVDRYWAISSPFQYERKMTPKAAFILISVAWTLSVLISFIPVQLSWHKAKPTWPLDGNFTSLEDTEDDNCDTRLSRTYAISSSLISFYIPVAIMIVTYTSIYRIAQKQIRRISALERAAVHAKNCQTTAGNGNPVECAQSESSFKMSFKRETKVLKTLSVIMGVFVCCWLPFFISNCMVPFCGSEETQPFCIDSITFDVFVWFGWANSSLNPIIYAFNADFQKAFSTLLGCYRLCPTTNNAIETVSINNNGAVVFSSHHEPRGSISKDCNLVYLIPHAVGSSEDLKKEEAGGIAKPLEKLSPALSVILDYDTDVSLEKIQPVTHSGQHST

C1=C(CN2CCOCC2)COc2c1cccc2OC[C@H]1CNCCO1.CS(=O)(=O)O
> 10 µM: all assays above

C1=C(CN2CCOCC2)COc2c1cccc2OC[C@@H]1CNCCO1.Cl
10 µM: Adrenergic receptor beta
> 10 µM: all other assays above

Reference: ChEMBL document CHEMBL1131235, “(R)-(+)-2-[[[3-(Morpholinomethyl)-2H-chromen-8-yl]oxy]methyl] morpholine methanesulfonate: a new selective rat 5-hydroxytryptamine1B receptor antagonist” (J Med Chem, 1998)
